In ChEMBL document CHEMBL1649281, “Detection of the novel extended-spectrum beta-lactamase OXA-161 from a plasmid-located integron in Pseudomonas aeruginosa clinical isolates from Spain” (2009):
Values after ≈ are worked out from the molar mass of the structure shown.

Key:
Assay type in all cases: functional
Pseudomonas aeruginosa [1] = assay: Antibacterial activity against Pseudomonas aeruginosa PAO1 by Etest
Pseudomonas aeruginosa [2] = assay: Antibacterial activity against Pseudomonas aeruginosa PAO1 harboring Pseudomonas aeruginosa plasmid DNA lung biopsy specimen of patient by Etest
Pseudomonas aeruginosa [3] = assay: Antibacterial activity against Pseudomonas aeruginosa isolated from wound infection of patient by Etest
Pseudomonas aeruginosa [4] = assay: Antibacterial activity against Pseudomonas aeruginosa isolated from lung biopsy specimen of patient by Etest
Pseudomonas aeruginosa [5] = assay: Antibacterial activity against Pseudomonas aeruginosa PAO1 harboring Pseudomonas aeruginosa plasmid DNA isolated from wound infection of patient by Etest
Pseudomonas aeruginosa [6] = assay: Antibacterial activity against Pseudomonas aeruginosa PAO1 harboring cloned pUCPOXA-2 by Etest
Pseudomonas aeruginosa [7] = assay: Antibacterial activity against Pseudomonas aeruginosa PAO1 harboring cloned pUCPOXA-161 by Etest
Pseudomonas aeruginosa [8] = assay: Antibacterial activity against Pseudomonas aeruginosa isolated from wound infection of patient by CLSI broth microdilution method
Method in brief: (§1)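 CLSI standard broth microdilution MICs were determined for carbenicillin, ceftazidime, and ceftazidime plus clavulanate held at a fixed 4 μg/ml.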

Pseudomonas aeruginosa [9] = assay: Antibacterial activity against Pseudomonas aeruginosa isolated from lung biopsy specimen of patient by CLSI broth microdilution method; method in brief: as §1
Pseudomonas aeruginosa [10] = assay: Antibacterial activity against Pseudomonas aeruginosa PAO1 harboring Pseudomonas aeruginosa plasmid DNA lung biopsy specimen of patient by CLSI broth microdilution method
Method in brief: (§2)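 Plasmid DNA from the clinical isolate was electroporated into PAO1, and transformants were selected on LB agar with 20 μg/ml ceftazidime. Transformants were confirmed by double-disk synergy test and PCR. CLSI broth microdilution MICs were determined for carbenicillin, ceftazidime, and ceftazidime plus fixed 4 μg/ml clavulanate.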

Pseudomonas aeruginosa [11] = assay: Antibacterial activity against Pseudomonas aeruginosa PAO1 harboring cloned pUCPOXA-161 by CLSI broth microdilution method; method in brief: as §1
Pseudomonas aeruginosa [12] = assay: Antibacterial activity against Pseudomonas aeruginosa PAO1 by CLSI broth microdilution method
Method in brief: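 MIC by standard CLSI broth microdilution, tested with carbenicillin, ceftazidime, and ceftazidime plus clavulanate at 4 μg/ml. P. aeruginosa PAO1 was the recipient strain, with transformants produced by electroporation and selected on LB agar with 20 μg/ml ceftazidime.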

Pseudomonas aeruginosa [13] = assay: Antibacterial activity against Pseudomonas aeruginosa PAO1 harboring Pseudomonas aeruginosa plasmid DNA isolated from wound infection of patient by CLSI broth microdilution method; method in brief: as §2
Pseudomonas aeruginosa [14] = assay: Antibacterial activity against Pseudomonas aeruginosa PAO1 harboring cloned pUCPOXA-2 by CLSI broth microdilution method; method in brief: as §1

Molecule | MIC (Pseudomonas aeruginosa [1]) [µg/mL] | MIC (Pseudomonas aeruginosa [2]) [µg/mL] | MIC (Pseudomonas aeruginosa [3]) [µg/mL] | MIC (Pseudomonas aeruginosa [4]) [µg/mL] | MIC (Pseudomonas aeruginosa [5]) [µg/mL] | MIC (Pseudomonas aeruginosa [6]) [µg/mL] | MIC (Pseudomonas aeruginosa [7]) [µg/mL] | MIC (Pseudomonas aeruginosa [8]) [µg/mL] | MIC (Pseudomonas aeruginosa [9]) [µg/mL] | MIC (Pseudomonas aeruginosa [10]) [µg/mL] | MIC (Pseudomonas aeruginosa [11]) [µg/mL] | MIC (Pseudomonas aeruginosa [12]) [µg/mL] | MIC (Pseudomonas aeruginosa [13]) [µg/mL] | MIC (Pseudomonas aeruginosa [14]) [µg/mL]
CO/N=C(\C(=O)N[C@@H]1C(=O)N2C(C(=O)[O-])=C(C[N+]3(C)CCCC3)CS[C@H]12)c1csc(N)n1 | 1 (≈ 2.08 µM) | 8 (≈ 16.6 µM) | 16 (≈ 33.3 µM) | 12 (≈ 25 µM) | 8 (≈ 16.6 µM) |  |  |  |  |  |  |  |  | 
C[C@@H](O)[C@H]1C(=O)N2C(C(=O)O)=C(SCCNC=N)C[C@H]12 [IMIPENEM ANHYDROUS] | 1.5 (≈ 5.01 µM) | 1 (≈ 3.34 µM) | 16 (≈ 53.4 µM) | 32 (≈ 107 µM) | 1 (≈ 3.34 µM) | 1.5 (≈ 5.01 µM) | 1.5 (≈ 5.01 µM) |  |  |  |  |  |  | 
CC1(C)S[C@@H]2[C@H](NC(=O)C(C(=O)O)c3ccccc3)C(=O)N2[C@H]1C(=O)O (stereo not given in full) [CARBENICILLIN] |  |  |  |  |  |  |  | 128 (≈ 338 µM) | 128 (≈ 338 µM) | 128 (≈ 338 µM) | 128 (≈ 338 µM) | 32 (≈ 84.6 µM) | 128 (≈ 338 µM) | > 256
CCN1CCN(C(=O)N[C@@H](C(=O)N[C@@H]2C(=O)N3[C@@H]2SC(C)(C)[C@@H]3C(=O)O)c2ccccc2)C(=O)C1=O [PIPERACILLIN] | 2 (≈ 3.86 µM) | 32 (≈ 61.8 µM) | 24 (≈ 46.4 µM) | 24 (≈ 46.4 µM) | 16 (≈ 30.9 µM) | 48 (≈ 92.7 µM) | 24 (≈ 46.4 µM) |  |  |  |  |  |  | 
COLISTIN | 2 | 2 | 2 | 2 | 2 |  |  |  |  |  |  |  |  | 
GENTAMICIN | 2 | 8 | 32 | 64 | 12 |  |  |  |  |  |  |  |  | 
NCC[C@H](O)C(=O)N[C@@H]1C[C@H](N)[C@@H](O[C@H]2O[C@H](CN)[C@@H](O)[C@H](O)[C@H]2O)[C@H](O)[C@H]1O[C@H]1O[C@H](CO)[C@@H](O)[C@H](N)[C@H]1O [AMIKACIN] | 3 (≈ 5.12 µM) | 12 (≈ 20.5 µM) | 32 (≈ 54.6 µM) | 64 (≈ 109 µM) | 12 (≈ 20.5 µM) |  |  |  |  |  |  |  |  | 
CC(C)(O/N=C(\C(=O)N[C@@H]1C(=O)N2C(C(=O)[O-])=C(C[n+]3ccccc3)CS[C@H]12)c1csc(N)n1)C(=O)O [CEFTAZIDIME] |  |  |  |  |  |  |  | > 256 | > 256 | 128 (≈ 234 µM) | 64 (≈ 117 µM) | 2 (≈ 3.66 µM) | 128 (≈ 234 µM) | 8 (≈ 14.6 µM)
C[C@@H](O)[C@H]1C(=O)N2C(C(=O)O)=C(S[C@@H]3CN[C@H](C(=O)N(C)C)C3)[C@H](C)[C@H]12 [MEROPENEM] | 0.38 (≈ 0.991 µM) | 0.75 (≈ 1.96 µM) | 6 (≈ 15.6 µM) | 8 (≈ 20.9 µM) | 0.75 (≈ 1.96 µM) | 0.38 (≈ 0.991 µM) | 0.5 (≈ 1.3 µM) |  |  |  |  |  |  | 
NC[C@H]1O[C@H](O[C@H]2[C@H](O)[C@@H](O[C@H]3O[C@H](CO)[C@@H](O)[C@H](N)[C@H]3O)[C@H](N)C[C@@H]2N)[C@H](N)C[C@@H]1O [TOBRAMYCIN] | 1 (≈ 2.14 µM) | 12 (≈ 25.7 µM) | 48 (≈ 103 µM) | 64 (≈ 137 µM) | 12 (≈ 25.7 µM) |  |  |  |  |  |  |  |  | 
